ChEMBL document CHEMBL4393701, “Appendix A. dithioloquinolinethiones as new potential multitargeted antibacterial and antifungal agents: Synthesis, biological evaluation and molecular docking studies” (2019)
Values after ≈ are worked out from the molar mass of the structure shown.

What was measured:
Bacillus cereus [1] = assay: Antibacterial activity against Bacillus cereus clinical isolate after 24 hrs by iodonitrotetrazolium chloride dye based microdilution assay; assay type: functional
In short: (§1)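 Fresh overnight cultures adjusted spectrophotometrically to 1×10^5 CFU/mL, giving 1.0×10^4 CFU per well in tryptic soy broth. Compounds were dissolved in 5% DMSO and tested at 0.001-1.0 mg/ml by serial dilution; 5% DMSO was the negative control. After 24 h at 37 °C, 0.2 mg/mL INT solution was added for 30 min at 37 °C and OD read at 655 nm. MIC is the lowest concentration giving significant growth inhibition versus the positive control. Duplicates, repeated three times.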

Bacillus cereus [2] = assay: Bactericidal activity against Bacillus cereus clinical isolate incubated for 24 hrs followed by re-plating on tryptic soy broth; assay type: functional
In short: (§2)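 Bacteria were grown in tryptic soy broth, 1.0×10^4 CFU per well, with compounds in 5% DMSO at 0.001-1.0 mg/ml for 24 h at 37 °C. Then 10 µL was subcultured into fresh TSB. MBC is the lowest concentration showing no growth after subculture, taken as 99.5% kill of the original inoculum. Duplicates, repeated three times.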

Micrococcus flavus [3] = assay: Antibacterial activity against Micrococcus flavus ATCC 10240 after 24 hrs by iodonitrotetrazolium chloride dye based microdilution method; assay type: functional; settings: ATCC 10240, 24 h; in short: as §1
Micrococcus flavus [4] = assay: Bactericidal activity against Micrococcus flavus ATCC 10240 incubated for 24 hrs followed by re-plating on tryptic soy broth; assay type: functional; settings: ATCC 10240, 24 h; in short: as §2
Staphylococcus aureus [5] = assay: Antibacterial activity against Staphylococcus aureus ATCC 6538 after 24 hrs by iodonitrotetrazolium chloride dye based microdilution method; assay type: functional; settings: ATCC 6538, 24 h; in short: as §1
Staphylococcus aureus [6] = assay: Bactericidal activity against Staphylococcus aureus ATCC 6538 incubated for 24 hrs followed by re-plating on tryptic soy broth; assay type: functional; settings: ATCC 6538, 24 h; in short: as §2
Listeria monocytogenes [7] = assay: Antibacterial activity against Listeria monocytogenes NCTC 7973 after 24 hrs by iodonitrotetrazolium chloride dye based microdilution method; assay type: functional; settings: NCTC 7973, 24 h; in short: as §1
Listeria monocytogenes [8] = assay: Bactericidal activity against Listeria monocytogenes NCTC 7973 incubated for 24 hrs followed by re-plating on tryptic soy broth; assay type: functional; settings: NCTC 7973, 24 h; in short: as §2
Enterobacter cloacae [9] = assay: Antibacterial activity against Enterobacter cloacae clinical isolate after 24 hrs by iodonitrotetrazolium chloride dye based microdilution method; assay type: functional; in short: as §1
Enterobacter cloacae [10] = assay: Bactericidal activity against Enterobacter cloacae incubated for 24 hrs followed by re-plating on tryptic soy broth; assay type: functional; in short: as §2
Pseudomonas aeruginosa [11] = assay: Antibacterial activity against Pseudomonas aeruginosa ATCC 27853 after 24 hrs by iodonitrotetrazolium chloride dye based microdilution method; assay type: functional; settings: ATCC 27853, 24 h; in short: as §1
Pseudomonas aeruginosa [12] = assay: Bactericidal activity against Pseudomonas aeruginosa ATCC 27853 incubated for 24 hrs followed by re-plating on tryptic soy broth; assay type: functional; settings: ATCC 27853, 24 h; in short: as §2
Salmonella typhimurium [13] = assay: Antibacterial activity against Salmonella typhimurium ATCC 13311 after 24 hrs by iodonitrotetrazolium chloride dye based microdilution method; assay type: functional, Salmonella enterica subsp. enterica serovar Typhimurium; settings: Salmonella enterica, ATCC 13311, 24 h; in short: as §1
Salmonella typhimurium [14] = assay: Bactericidal activity against Salmonella typhimurium ATCC 13311 incubated for 24 hrs followed by re-plating on tryptic soy broth; assay type: functional, Salmonella enterica subsp. enterica serovar Typhimurium; settings: Salmonella enterica, ATCC 13311, 24 h; in short: as §2
Escherichia coli [15] = assay: Antibacterial activity against Escherichia coli ATCC 35210 after 24 hrs by iodonitrotetrazolium chloride dye based microdilution method; assay type: functional; settings: ATCC 35210, 24 h; in short: as §1
Escherichia coli [16] = assay: Bactericidal activity against Escherichia coli ATCC 35210 incubated for 24 hrs followed by re-plating on tryptic soy broth; assay type: functional; settings: ATCC 35210, 24 h; in short: as §2
Aspergillus fumigatus [17] = assay: Antifungal activity against Aspergillus fumigatus ATCC 1022 after 72 hrs by microdilution technique; assay type: functional; settings: ATCC 1022, 72 h
In short: (§3)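 Spores were washed off malt agar with 0.85% saline containing 0.1% Tween 80 and adjusted to about 1.0×10^5 per well. Compounds in 5% DMSO were serially diluted (0.001-1.0 mg/ml) in malt broth with inoculum. Plates were shaken at 160 rpm for 72 h at 28 °C. MIC is the lowest concentration without visible growth under a binocular microscope. Three independent experiments in duplicate.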

Aspergillus fumigatus [18] = assay: Fungicidal activity against Aspergillus fumigatus ATCC 1022 incubated for 72 hrs followed by sub-culturing on broth malt medium and measured after 72 hrs; assay type: functional; settings: ATCC 1022, 72 h
In short: (§4)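 After 72 h exposure in malt broth, 2 µL from test wells was subcultured into wells holding 100 µL broth and incubated a further 72 h at 28 °C. MFC is the lowest concentration with no visible growth, taken as 99.5% kill of the original inoculum. Three independent experiments in duplicate.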

Aspergillus versicolor [19] = assay: Antifungal activity against Aspergillus versicolor ATCC 11730 after 72 hrs by microdilution method; assay type: functional; settings: ATCC 11730, 72 h; in short: as §3
Aspergillus versicolor [20] = assay: Fungicidal activity against Aspergillus versicolor ATCC 11730 incubated for 72 hrs followed by sub-culturing on broth malt medium and measured after 72 hrs; assay type: functional; settings: ATCC 11730, 72 h; in short: as §4
Aspergillus ochraceus [21] = assay: Antifungal activity against Aspergillus ochraceus ATCC 12066 after 72 hrs by microdilution technique; assay type: functional; settings: ATCC 12066, 72 h; in short: as §3
Aspergillus ochraceus [22] = assay: Fungicidal activity against Aspergillus ochraceus ATCC 12066 incubated for 72 hrs followed by sub-culturing on broth malt medium and measured after 72 hrs; assay type: functional; settings: ATCC 12066, 72 h; in short: as §4
Aspergillus niger [23] = assay: Antifungal activity against Aspergillus niger ATCC 6275 after 72 hrs by microdilution technique; assay type: functional; settings: ATCC 6275, 72 h; in short: as §3
Aspergillus niger [24] = assay: Fungicidal activity against Aspergillus niger ATCC 6275 incubated for 72 hrs followed by sub-culturing on broth malt medium and measured after 72 hrs; assay type: functional; settings: ATCC 6275, 72 h; in short: as §4
Trichoderma viride [25] = assay: Antifungal activity against Trichoderma viride IAM 5061 after 72 hrs by microdilution technique; assay type: functional; settings: IAM 5061, 72 h; in short: as §3
Trichoderma viride [26] = assay: Fungicidal activity against Trichoderma viride IAM 5061 incubated for 72 hrs followed by sub-culturing on broth malt medium and measured after 72 hrs; assay type: functional; settings: IAM 5061, 72 h; in short: as §4
Penicillium ochrochloron [27] = assay: Antifungal activity against Penicillium ochrochloron ATCC 9112 after 72 hrs by microdilution technique; assay type: functional; settings: ATCC 9112, 72 h; in short: as §3
Penicillium ochrochloron [28] = assay: Fungicidal activity against Penicillium ochrochloron ATCC 9112 incubated for 72 hrs followed by sub-culturing on broth malt medium and measured after 72 hrs; assay type: functional; settings: ATCC 9112, 72 h; in short: as §4
[29] = Antifungal activity against Penicillium funiculosum ATCC 36839 after 72 hrs by microdilution technique; assay type: functional; settings: Talaromyces pinophilus, ATCC 36839, 72 h; in short: as §3
[30] = Fungicidal activity against Penicillium funiculosum ATCC 36839 incubated for 72 hrs followed by sub-culturing on broth malt medium and measured after 72 hrs; assay type: functional; settings: Talaromyces pinophilus, ATCC 36839, 72 h; in short: as §4
Penicillium cyclopium [31] = assay: Antifungal activity against Penicillium verrucosum var. cyclopium food isolate after 72 hrs by microdilution technique; assay type: functional; in short: as §3
Penicillium cyclopium [32] = assay: Fungicidal activity against Penicillium verrucosum var. cyclopium food isolate incubated for 72 hrs followed by sub-culturing on broth malt medium and measured after 72 hrs; assay type: functional; in short: as §4

Compound | MIC (Bacillus cereus [1]) [µM] | MBC (Bacillus cereus [2]) [µM] | MIC (Micrococcus flavus [3]) [µM] | MBC (Micrococcus flavus [4]) [µM] | MIC (Staphylococcus aureus [5]) [µM] | MBC (Staphylococcus aureus [6]) [µM] | MIC (Listeria monocytogenes [7]) [µM] | MBC (Listeria monocytogenes [8]) [µM] | MIC (Enterobacter cloacae [9]) [µM] | MBC (Enterobacter cloacae [10]) [µM] | MIC (Pseudomonas aeruginosa [11]) [µM] | MBC (Pseudomonas aeruginosa [12]) [µM] | MIC (Salmonella typhimurium [13]) [µM] | MBC (Salmonella typhimurium [14]) [µM] | MIC (Escherichia coli [15]) [µM] | MBC (Escherichia coli [16]) [µM] | MIC (Aspergillus fumigatus [17]) [×10⁻² mM] | MFC (Aspergillus fumigatus [18]) [×10⁻² mM] | MIC (Aspergillus versicolor [19]) [×10⁻² mM] | MFC (Aspergillus versicolor [20]) [×10⁻² mM] | further results
CC1(C)c2ssc(=S)c2-c2ccccc2N1C(=O)CN1C(=O)CCC1=O | 37.1 (≈ 15 µg/mL) | 74.2 (≈ 30 µg/mL) | 37.1 (≈ 15 µg/mL) | 74.2 (≈ 30 µg/mL) | 37.1 (≈ 15 µg/mL) | 74.2 (≈ 30 µg/mL) | 37.1 (≈ 15 µg/mL) | 74.2 (≈ 30 µg/mL) | 37.1 (≈ 15 µg/mL) | 74.2 (≈ 30 µg/mL) | 37.1 (≈ 15 µg/mL) | 74.2 (≈ 30 µg/mL) | 37.1 (≈ 15 µg/mL) | 74.2 (≈ 30 µg/mL) | 37.1 (≈ 15 µg/mL) | 74.2 (≈ 30 µg/mL) | 11.1 | 14.8 | 14.8 | 29.7 | MIC (Aspergillus ochraceus [21]): 14.8 ×10⁻² mM; MFC (Aspergillus ochraceus [22]): 29.7 ×10⁻² mM; MIC (Aspergillus niger [23]): 7.42 ×10⁻² mM; MFC (Aspergillus niger [24]): 14.8 ×10⁻² mM; MIC (Trichoderma viride [25]): 1.48 ×10⁻² mM; MFC (Trichoderma viride [26]): 1.98 ×10⁻² mM; MIC (Penicillium ochrochloron [27]): 0.99 ×10⁻² mM; MFC (Penicillium ochrochloron [28]): 1.98 ×10⁻² mM; MIC [29]: 11.1 ×10⁻² mM; MFC [30]: 29.7 ×10⁻² mM; MIC (Penicillium cyclopium [31]): 14.8 ×10⁻² mM; MFC (Penicillium cyclopium [32]): 29.7 ×10⁻² mM
COc1ccc2c(c1)-c1c(ssc1=S)C(C)(C)N2C(=O)CSc1nc2ccccc2s1 | 29.8 (≈ 15 µg/mL) | 59.7 (≈ 30 µg/mL) | 29.8 (≈ 15 µg/mL) | 59.7 (≈ 30 µg/mL) | 29.8 (≈ 15 µg/mL) | 59.7 (≈ 30 µg/mL) | 29.8 (≈ 15 µg/mL) | 59.7 (≈ 30 µg/mL) | 29.8 (≈ 15 µg/mL) | 59.7 (≈ 30 µg/mL) | 29.8 (≈ 15 µg/mL) | 59.7 (≈ 30 µg/mL) | 29.8 (≈ 15 µg/mL) | 59.7 (≈ 30 µg/mL) | 29.8 (≈ 15 µg/mL) | 59.7 (≈ 30 µg/mL) | 1.59 | 2.98 | 1.59 | 2.98 | MIC (Aspergillus ochraceus [21]): 1.59 ×10⁻² mM; MFC (Aspergillus ochraceus [22]): 2.98 ×10⁻² mM; MIC (Aspergillus niger [23]): 1.59 ×10⁻² mM; MFC (Aspergillus niger [24]): 2.98 ×10⁻² mM; MIC (Trichoderma viride [25]): 0.8 ×10⁻² mM; MFC (Trichoderma viride [26]): 1.59 ×10⁻² mM; MIC (Penicillium ochrochloron [27]): 0.4 ×10⁻² mM; MFC (Penicillium ochrochloron [28]): 0.8 ×10⁻² mM; MIC [29]: 1.59 ×10⁻² mM; MFC [30]: 2.98 ×10⁻² mM; MIC (Penicillium cyclopium [31]): 1.59 ×10⁻² mM; MFC (Penicillium cyclopium [32]): 2.98 ×10⁻² mM
